The source of these data is ChEMBL document CHEMBL4043061, “Potent, Selective, Allosteric Inhibition of Human Plasmin by Sulfated Non-Saccharide Glycosaminoglycan Mimetics” (J Med Chem, 2017).

For experiment [1], the target named is Plasminogen (Homo sapiens) (UniProt P00747). Description: Allosteric inhibition of full length human plasmin by using chromogenic substrate spectrozyme PL preincubated for 5 mins followed by substrate addition by spectrophotometric method. The gist of the method: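 Inhibitor added from 0–20 mM aqueous stocks, or vehicle. After 5 min, Spectrozyme PL added (1 mM stock). Residual activity taken from initial rate of A405 rise. Logistic fit gives IC50, efficacy and Hill slope.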
Sequence of Plasminogen (Homo sapiens) (P00747 97-580 limits assumed): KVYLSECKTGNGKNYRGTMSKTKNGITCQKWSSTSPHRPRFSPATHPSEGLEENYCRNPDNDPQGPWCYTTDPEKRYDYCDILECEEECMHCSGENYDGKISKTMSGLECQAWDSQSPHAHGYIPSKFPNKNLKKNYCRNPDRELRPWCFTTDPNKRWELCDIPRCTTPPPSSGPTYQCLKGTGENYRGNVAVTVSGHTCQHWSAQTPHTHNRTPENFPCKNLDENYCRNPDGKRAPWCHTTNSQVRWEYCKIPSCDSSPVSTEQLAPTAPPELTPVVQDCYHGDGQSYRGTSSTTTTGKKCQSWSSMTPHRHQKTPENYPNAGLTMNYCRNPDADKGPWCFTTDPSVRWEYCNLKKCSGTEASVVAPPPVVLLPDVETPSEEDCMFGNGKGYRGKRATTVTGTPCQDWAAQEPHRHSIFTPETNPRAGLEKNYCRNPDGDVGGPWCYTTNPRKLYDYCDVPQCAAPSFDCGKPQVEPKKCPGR
Sequence of Plasminogen (Homo sapiens) (P00747 581-810 limits assumed): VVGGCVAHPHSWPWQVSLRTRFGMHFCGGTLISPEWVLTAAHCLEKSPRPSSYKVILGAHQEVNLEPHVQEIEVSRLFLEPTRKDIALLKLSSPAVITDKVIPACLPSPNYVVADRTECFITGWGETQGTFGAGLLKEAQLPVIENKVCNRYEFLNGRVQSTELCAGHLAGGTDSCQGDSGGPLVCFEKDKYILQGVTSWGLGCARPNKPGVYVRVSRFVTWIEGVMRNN

Experiment [2] concerns the target Prothrombin (Homo sapiens) (UniProt P00734). The experiment in a line: Inhibition of human thrombin by using chromogenic substrate spectrozyme TH preincubated for 5 mins followed by substrate addition by spectrophotometric method. The gist of the method: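 Thrombin at 6 nM final, 25 °C, in 20 mM Tris-HCl pH 7.4 with 100 mM NaCl, 2.5 mM CaCl2, 0.1% PEG8000, 0.02% Tween80. Inhibitor (0–20 mM stock) or vehicle preincubated 5 min with enzyme. Spectrozyme TH added (1.0 mM stock). Residual activity read as initial rate of A405 increase and fitted to a sigmoidal dose–response curve.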

The target in experiment [3] is Coagulation factor X (Homo sapiens) (UniProt P00742). The experiment in a line: Inhibition of human F10a by using chromogenic substrate spectrozyme F10a preincubated for 5 mins followed by substrate addition by spectrophotometric method. The gist of the method:
(§1)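 Tris-HCl pH 7.4 buffer (100 mM NaCl, 2.5 mM CaCl2, 0.1% PEG8000, 0.02% Tween80) at 37 °C; factor IXa buffer also held 33% ethylene glycol. Final enzyme: factor Xa 1.09 nM, XIa 0.75 nM, XIIa 10 nM, IXa 250 nM, trypsin 0.145 µg/mL, chymotrypsin […]. Inhibitor from 0–20 mM stock, 5 min preincubation, then substrate. Initial A405 rate, sigmoidal dose–response fit.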

Experiment [4] deals with Coagulation factor XI (Homo sapiens) (UniProt P03951). Description: Inhibition of human F11a by using chromogenic substrate S-2366 preincubated for 5 mins followed by substrate addition by spectrophotometric method. The gist of the method: as §1
Sequence of Coagulation factor XI (Homo sapiens) (P03951 19-387 limits assumed): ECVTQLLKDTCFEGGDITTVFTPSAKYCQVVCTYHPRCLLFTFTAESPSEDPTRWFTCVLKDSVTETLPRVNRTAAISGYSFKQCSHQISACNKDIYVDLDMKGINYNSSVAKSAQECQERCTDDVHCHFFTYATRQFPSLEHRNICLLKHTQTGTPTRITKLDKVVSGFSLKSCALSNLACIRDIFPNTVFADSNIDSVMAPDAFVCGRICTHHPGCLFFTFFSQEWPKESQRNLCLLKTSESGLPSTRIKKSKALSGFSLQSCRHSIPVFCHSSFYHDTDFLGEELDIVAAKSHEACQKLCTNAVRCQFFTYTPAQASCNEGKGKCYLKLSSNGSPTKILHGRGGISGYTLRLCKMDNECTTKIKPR
Sequence of Coagulation factor XI (Homo sapiens) (P03951 388-625 limits assumed): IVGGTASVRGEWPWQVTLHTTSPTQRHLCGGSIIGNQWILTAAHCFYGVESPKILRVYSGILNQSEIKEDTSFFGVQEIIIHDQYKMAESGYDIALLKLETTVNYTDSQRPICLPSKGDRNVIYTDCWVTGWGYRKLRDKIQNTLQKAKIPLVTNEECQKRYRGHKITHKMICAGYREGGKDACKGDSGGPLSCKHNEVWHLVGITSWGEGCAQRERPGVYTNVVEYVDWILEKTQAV
Experiment [5] addresses Plasminogen (Homo sapiens) (UniProt P00747). The experiment in a line: Binding affinity to human plasmin assessed as loss of intrinsic tryptophan fluorescence at 250 uM by spectrofluorometric method.
The species named for the next experiment is Homo sapiens. The experiment in a line: Inhibition of human chymotrypsin using chromogenic substrate spectrozyme Cty preincubated for 5 mins followed by substrate addition by spectrophotometric method. The gist of the method: as §1
Experiment [6] concerns the target Plasminogen (Homo sapiens) (UniProt P00747). The settings on record: 200 uM.

The source made the active and inactive calls. The calls are words filed in the database; no cut-off is given here.

Sequence of Coagulation factor X (Homo sapiens) (P00742 41-179 limits assumed): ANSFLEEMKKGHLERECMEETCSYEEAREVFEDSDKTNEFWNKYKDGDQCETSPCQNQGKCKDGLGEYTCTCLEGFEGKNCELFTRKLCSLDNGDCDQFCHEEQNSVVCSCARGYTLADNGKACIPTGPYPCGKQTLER
Sequence of Coagulation factor X (Homo sapiens) (P00742 235-488 limits assumed): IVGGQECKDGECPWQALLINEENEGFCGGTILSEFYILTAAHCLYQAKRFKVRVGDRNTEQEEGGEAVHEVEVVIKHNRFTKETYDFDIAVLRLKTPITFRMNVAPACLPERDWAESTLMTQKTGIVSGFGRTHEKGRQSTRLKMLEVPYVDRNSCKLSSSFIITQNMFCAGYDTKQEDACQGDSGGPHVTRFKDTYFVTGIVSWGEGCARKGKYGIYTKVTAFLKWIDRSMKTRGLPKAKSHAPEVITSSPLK

In the case of `O=c1c(OS(=O)(=O)O)c(-c2ccc(OS(=O)(=O)O)c(OS(=O)(=O)O)c2)oc2cc(OS(=O)(=O)O)cc(OCCCCOc3cc(OS(=O)(=O)O)cc4oc(-c5ccc(OS(=O)(=O)O)c(OS(=O)(=O)O)c5)c(OS(=O)(=O)O)c(=O)c34)c12`, the Efficacy in experiment [1] is 72%.
Still for that read-out and setting: in the case of `O=c1cc(-c2ccc(OS(=O)(=O)O)cc2)oc2cc(OS(=O)(=O)O)cc(OCc3ccc(COc4cc(OS(=O)(=O)O)cc5oc(-c6ccc(OS(=O)(=O)O)c(OS(=O)(=O)O)c6)c(OS(=O)(=O)O)c(=O)c45)cc3)c12` it was 109%; in that of `O=c1cc(-c2ccc(OS(=O)(=O)O)cc2)oc2cc(OS(=O)(=O)O)cc(OCc3cccc(COc4cc(OS(=O)(=O)O)cc5oc(-c6ccc(OS(=O)(=O)O)cc6)cc(=O)c45)c3)c12`, 86%.
Regarding `O=c1c(O)c(-c2ccc(O)c(O)c2)oc2cc(O)cc(OCc3ccc(COc4cc(O)cc5oc(-c6ccc(O)c(O)c6)c(O)c(=O)c45)cc3)c12`, the Efficacy was 91% in experiment [2], 111% in experiment [1], 104% in experiment [3] and 109% in experiment [4].
`Cc1cc(COc2cc(OS(=O)(=O)O)cc3oc(-c4ccc(OS(=O)(=O)O)cc4)cc(=O)c23)c(C)cc1COc1cc(OS(=O)(=O)O)cc2oc(-c3ccc(OS(=O)(=O)O)cc3)cc(=O)c12` showed an Efficacy in experiment [1] of 94%. Besides, the Activity in experiment [5] was 108%.
Regarding `O=c1c(OS(=O)(=O)O)c(-c2ccc(OS(=O)(=O)O)c(OS(=O)(=O)O)c2)oc2cc(OS(=O)(=O)O)cc(OCc3cccc(COc4cc(OS(=O)(=O)O)cc5oc(-c6ccc(OS(=O)(=O)O)c(OS(=O)(=O)O)c6)c(OS(=O)(=O)O)c(=O)c45)c3)c12`, the Efficacy in experiment [1] was 107%.
As for `O=c1cc(-c2ccc(OS(=O)(=O)O)cc2)oc2cc(OS(=O)(=O)O)cc(OCc3ccc(-c4ccc(COc5cc(OS(=O)(=O)O)cc6oc(-c7ccc(OS(=O)(=O)O)cc7)cc(=O)c56)cc4)cc3)c12`, the Efficacy in experiment [1] is 79%.
With `O=c1cc(-c2ccc(OS(=O)(=O)O)cc2)oc2cc(OS(=O)(=O)O)cc(OCc3ccc(COc4cc(OS(=O)(=O)O)cc5oc(-c6ccc(OS(=O)(=O)O)cc6)cc(=O)c45)cc3)c12`, in experiment [1], the Efficacy was found to be 89%.
`O=c1cc(-c2ccc(OS(=O)(=O)O)cc2)oc2cc(OS(=O)(=O)O)cc(OCc3cccc(COc4cc(OS(=O)(=O)O)cc5oc(-c6ccc(OS(=O)(=O)O)cc6)cc(=O)c45)n3)c12` registered an Efficacy in experiment [1] of 63%.
Compound `Cc1cc(COc2cc(OS(=O)(=O)O)cc3oc(-c4ccc(OS(=O)(=O)O)c(OS(=O)(=O)O)c4)c(OS(=O)(=O)O)c(=O)c23)c(C)cc1COc1cc(OS(=O)(=O)O)cc2oc(-c3ccc(OS(=O)(=O)O)c(OS(=O)(=O)O)c3)c(OS(=O)(=O)O)c(=O)c12` gave an Efficacy in experiment [1] of 104%. Moreover, the Activity in experiment [5] came to 90%.
Turning to `O=c1cc(-c2ccc(OS(=O)(=O)O)cc2)oc2cc(OS(=O)(=O)O)cc(OCCCCOc3cc(OS(=O)(=O)O)cc4oc(-c5ccc(OS(=O)(=O)O)cc5)cc(=O)c34)c12`, the Efficacy in experiment [1] amounted to 90%.
`O=c1c(OS(=O)(=O)O)c(-c2ccc(OS(=O)(=O)O)c(OS(=O)(=O)O)c2)oc2cc(OS(=O)(=O)O)cc(OCc3ccc(COc4cc(OS(=O)(=O)O)cc5oc(-c6ccc(OS(=O)(=O)O)c(OS(=O)(=O)O)c6)c(OS(=O)(=O)O)c(=O)c45)cc3)c12`: the Efficacy in experiment [2] is 77%; in experiment [1], 93 to 98%; in experiment [4] it was 93%; in the experiment filed under Homo sapiens, 92%. Moreover, the inhibition result in experiment [6] is “Active”.
As for `O=c1c(OS(=O)(=O)O)c(-c2ccc(OS(=O)(=O)O)c(OS(=O)(=O)O)c2)oc2cc(OS(=O)(=O)O)cc(OCc3ccc(-c4ccc(COc5cc(OS(=O)(=O)O)cc6oc(-c7ccc(OS(=O)(=O)O)c(OS(=O)(=O)O)c7)c(OS(=O)(=O)O)c(=O)c56)cc4)cc3)c12`, the Efficacy in experiment [1] was found to be 80%.
In experiment [1], `O=c1cc(-c2ccc(OS(=O)(=O)O)cc2)oc2cc(OS(=O)(=O)O)cc(OC/C=C/COc3cc(OS(=O)(=O)O)cc4oc(-c5ccc(OS(=O)(=O)O)cc5)cc(=O)c34)c12` showed an Efficacy of 90%. For the same compound, the Activity in experiment [5] turned out to be 101%.
`O=c1cc(-c2ccc(OS(=O)(=O)O)cc2)oc2cc(OS(=O)(=O)O)cc(OCCOc3cc(OS(=O)(=O)O)cc4oc(-c5ccc(OS(=O)(=O)O)cc5)cc(=O)c34)c12` registered an Efficacy in experiment [1] of 79%.
Take `O=c1c(OS(=O)(=O)O)c(-c2ccc(OS(=O)(=O)O)c(OS(=O)(=O)O)c2)oc2cc(OS(=O)(=O)O)cc(OCc3cccc(COc4cc(OS(=O)(=O)O)cc5oc(-c6ccc(OS(=O)(=O)O)c(OS(=O)(=O)O)c6)c(OS(=O)(=O)O)c(=O)c45)n3)c12`: in experiment [1], the Efficacy is 90%.
